In ChEMBL document CHEMBL1125200, “Structure-activity relationships of estrogenic ligands: synthesis and evaluation of (17 alpha, 20E)- and (17 alpha, 20Z)-21-halo-19-norpregna-1,3,5(10),20-tetraene-3,17 beta-diols” (J Med Chem, 1991):

Experiments:
[1] = molecular target: T1, Estrogen receptor (Rattus norvegicus) (UniProt P06211+Q62986); test: Relative binding affinity (RBA) for estrogen receptor of rat uterine cytosol at 25 degree C relative to Estradiol; format: protein assay
How it was run: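 Cytosol source is the uterus of immature female Holtzman rats (21–25 days old), kept in liquid nitrogen. Graded concentrations of unlabeled ligand compete with [³H]estradiol during an 18 h incubation at 25 °C. RBA is expressed against estradiol set at 100.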

[2] = molecular target: T2, Estrogen receptor (Ovis aries) (UniProt P49885+Q9TU15); test: Relative binding affinity (RBA) for estrogen receptor in lamb uterine cytosol at OC relative to Estradiol; format: protein assay; settings: Uterus
How it was run: (§1)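 Competitive estrogen receptor binding in lamb uterine cytosol, with estradiol as the standard ligand (RBA = 100). Incubation was at 0–4 °C for 1–2 h.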

[3] = molecular target: T1, Estrogen receptor (Rattus norvegicus); test: Relative binding affinity (RBA) for estrogen receptor of rat uterine cytosol at OC relative to Estradiol; format: protein assay
How it was run: (§2)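 Uterine cytosol from immature female Holtzman rats (21–25 days old), stored in liquid nitrogen. Competition assay with varying concentrations of unlabeled competitor against [³H]estradiol, incubated at 0–4 °C for 1–2 h. RBA is reported relative to estradiol (RBA = 100).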

[4] = molecular target: T1, Estrogen receptor (Rattus norvegicus); test: Relative binding affinity (RBA) for estrogen receptor in rat uterine cytosol at OC relative to Estradiol; settings: Uterus; how it was run: as §2
[5] = molecular target: T2, Estrogen receptor (Ovis aries); test: Relative binding affinity (RBA) for estrogen receptor of lamb uterine cytosol at OC relative to Estradiol; format: protein assay; how it was run: as §1

| SMILES | RBA [1] | relative binding affinity (RBA) [2] | relative binding affinity (RBA) [3] | relative binding affinity (RBA) [4] | relative binding affinity (RBA) [5] |
| --- | --- | --- | --- | --- | --- |
| C[C@]12CC[C@@H]3c4ccc(O)cc4CC[C@H]3[C@@H]1CC[C@@]2(O)/C=C/Cl | 199 | 74 | 126 |  |  |
| C[C@]12CC[C@@H]3c4ccc(O)cc4CC[C@H]3[C@@H]1CC[C@@]2(O)/C=C/I | 776 |  | 202 |  |  |
| C[C@]12CC[C@@H]3c4ccc(O)cc4CC[C@H]3[C@@H]1CC[C@@]2(O)/C=C\Cl | 89 |  |  | 102 | 115 |
| C[C@]12CC[C@@H]3c4ccc(O)cc4CC[C@H]3[C@@H]1CC[C@@]2(O)/C=C\I | 62 |  | 77 |  |  |

The next lines start with the values.

| RBA [1] | relative binding affinity (RBA) [2] | relative binding affinity (RBA) [3] | relative binding affinity (RBA) [4] | relative binding affinity (RBA) [5] | SMILES |
| --- | --- | --- | --- | --- | --- |
| 661 | 117 | 195 |  |  | C[C@]12CC[C@@H]3c4ccc(O)cc4CC[C@H]3[C@@H]1CC[C@@]2(O)/C=C/Br |
| 56 |  |  | 78 | 71 | C[C@]12CC[C@@H]3c4ccc(O)cc4CC[C@H]3[C@@H]1CC[C@@]2(O)/C=C\Br |
